Source: ChEMBL document CHEMBL4689842, “EUbOPEN Chemogenomics Library wave 1” (2021)
Where “and” joins values, the source holds several entries; their conditions need not be identical. Equal entries are not always repeated.

System: Fibroblast
Assay: Multiplex assay against human fibroblast
Type: toxicity, cell-based
Method in brief: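 Values for tubulin, mitochondrial-mass and membrane-permeability phenotypes are per cents of cells with healthy nuclei. These cells were identified by CellPathfinder machine-learning gating of live cells that had been stained at seeding with Hoechst33342, BioTracker Green Microtubule Cytoskeleton Dye, MitoTracker Red and Annexin V Alexa Fluor 680 and imaged on a CQ1 microscope at 37°C and 5% CO2 after compound addition. The gating first set Hoechst high-intensity objects apart from normal cells, then split normal cells into healthy, pyknosed or fragmented nuclei, and pyknosed cells into mitotic or apoptotic.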

[1] = 12 h, 1 µM, compound concentration 1 uM, replicate 1
[2] = 12 h, 1 µM, compound concentration 1 uM, replicate 2
[3] = 12 h, 10 µM, compound concentration 10 uM, replicate 1
[4] = 12 h, 10 µM, compound concentration 10 uM, replicate 2
[5] = 24 h, 1 µM, compound concentration 1 uM, replicate 1
[6] = 24 h, 1 µM, compound concentration 1 uM, replicate 2
[7] = 24 h, 10 µM, compound concentration 10 uM, replicate 1
[8] = 24 h, 10 µM, compound concentration 10 uM, replicate 2

Compound: CCC1=C[C@@H]2C[N@](C1)Cc1c([nH]c3ccccc13)[C@@](C(=O)OC)(c1cc3c(cc1OC)N(C)[C@H]1[C@@](O)(C(=O)OC)[C@H](OC(C)=O)[C@]4(CC)C=CCN5CC[C@]31[C@@H]54)C2.O=C(O)C(O)C(O)C(=O)O.O=C(O)C(O)C(O)C(=O)O [VINORELBINE TARTRATE]
- Population Apoptotic (%) [1]: 63% and 65%
- Population Fragmented Nuclei (%) [1]: 27% and 51%
- Population Healthy Nuclei (%) [1]: 48% and 34%
- Population Hoechst High Intensity Objects (%) [1]: 16% and 26%
- Population Mitochondria Different-Phenotype (%) [1]: 14% and 9%
- Population Mitotic Cells (%) [1]: 36% and 34%
- Population Normal (%) [1]: 83% and 73%
- Population Pyknosed Nuclei (%) [1]: 23% and 14%
- Population Tubulin-Different-Phenotype (%) [1]: 8% and 4%
- Total Cell Count [1]: 151 and 452
- Population Apoptotic (%) [2]: 100% and 80%
- Population Fragmented Nuclei (%) [2]: 79% and 75%
- Population Healthy Nuclei (%) [2]: 18% and 15%
- Population Hoechst High Intensity Objects (%) [2]: 44% and 38%
- Population Membrane Permeable-Phenotype (%) [2]: 22% and 0%
- Population Mitochondria Different-Phenotype (%) [2]: 0%
- Population Mitotic Cells (%) [2]: 0% and 20%
- Population Normal (%) [2]: 55% and 61%
- Total Cell Count [2]: 86 and 94
- Population Apoptotic (%) [3]: 67% and 68%
- Population Fragmented Nuclei (%) [3]: 46% and 27%
- Population Healthy Nuclei (%) [3]: 39% and 50%
- Population Hoechst High Intensity Objects (%) [3]: 18%
- Population Membrane Permeable-Phenotype (%) [3]: 6% and 4%
- Population Mitochondria Different-Phenotype (%) [3]: 13% and 6%
- Population Mitotic Cells (%) [3]: 32% and 31%
- Population Normal (%) [3]: 81%
- Population Pyknosed Nuclei (%) [3]: 13% and 22%
- Population Tubulin-Different-Phenotype (%) [3]: 3%
- Total Cell Count [3]: 353 and 227
- Population Apoptotic (%) [4]: 50% and 60%
- Population Fragmented Nuclei (%) [4]: 59% and 69%
- Population Healthy Nuclei (%) [4]: 31% and 24%
- Population Hoechst High Intensity Objects (%) [4]: 32% and 26%
- Population Membrane Permeable-Phenotype (%) [4]: 17% and 0%
- Population Mitochondria Different-Phenotype (%) [4]: 17% and 10%
- Population Mitotic Cells (%) [4]: 50% and 40%
- Population Normal (%) [4]: 67% and 73%
- Population Pyknosed Nuclei (%) [4]: 8% and 6%
- Population Tubulin-Different-Phenotype (%) [4]: 13% and 0%
- Total Cell Count [4]: 107 and 111
- Population Apoptotic (%) [5]: 73% and 63%
- Population Fragmented Nuclei (%) [5]: 54% and 33%
- Population Healthy Nuclei (%) [5]: 31% and 50%
- Population Hoechst High Intensity Objects (%) [5]: 25% and 18%
- Population Mitochondria Different-Phenotype (%) [5]: 8% and 7%
- Population Mitotic Cells (%) [5]: 26% and 36%
- Population Normal (%) [5]: 74% and 81%
- Population Pyknosed Nuclei (%) [5]: 13% and 16%
- Population Tubulin-Different-Phenotype (%) [5]: 4% and 3%
- Population Fragmented Nuclei (%) [6]: 76% and 77%
- Population Healthy Nuclei (%) [6]: 20% and 15%
- Population Hoechst High Intensity Objects (%) [6]: 44% and 34%
- Population Mitochondria Different-Phenotype (%) [6]: 22% and 9%
- Population Mitotic Cells (%) [6]: 100% and 40%
- Population Normal (%) [6]: 55% and 65%
- Population Pyknosed Nuclei (%) [6]: 2% and 6%
- Population Tubulin-Different-Phenotype (%) [6]: 22% and 9%
- Total Cell Count [6]: 77 and 110
- Population Apoptotic (%) [7]: 77% and 75%
- Population Fragmented Nuclei (%) [7]: 48% and 27%
- Population Healthy Nuclei (%) [7]: 35% and 54%
- Population Hoechst High Intensity Objects (%) [7]: 26% and 19%
- Population Membrane Permeable-Phenotype (%) [7]: 5% and 4%
- Population Mitochondria Different-Phenotype (%) [7]: 9% and 2%
- Population Mitotic Cells (%) [7]: 22% and 25%
- Population Normal (%) [7]: 73% and 80%
- Population Pyknosed Nuclei (%) [7]: 15% and 18%
- Population Tubulin-Different-Phenotype (%) [7]: 3% and 1%
- Total Cell Count [7]: 394 and 248
- Population Fragmented Nuclei (%) [8]: 60% and 80%
- Population Healthy Nuclei (%) [8]: 31% and 17%
- Population Hoechst High Intensity Objects (%) [8]: 37% and 27%
- Population Membrane Permeable-Phenotype (%) [8]: 10% and 0%
- Population Mitochondria Different-Phenotype (%) [8]: 10% and 0%
- Population Normal (%) [8]: 62% and 72%
- Population Tubulin-Different-Phenotype (%) [8]: 0%
- Total Cell Count [8]: 103 and 151
